# Measured values gathered from unrelated publications.
# PPARA: Peroxisome proliferator-activated receptor alpha (PPARA, Homo sapiens, UniProt Q07869)
# MMP1: Interstitial collagenase (MMP1, Homo sapiens, UniProt P03956)
SMILES,target,test,system,conditions,quantity,value
C#Cc1n[nH]c2c(-c3cn([C@@H](C)c4ccccn4)c(=O)[nH]c3=O)cc(F)cc12,"TRAF2 and NCK-interacting protein kinase (TNIK, Homo sapiens, UniProt Q9UKE5)","enzyme activity, inhibitor",,0.1 µM,inhibition,-0.3%
CCOC(=O)c1ccc(OC(=O)CCCCCNC(=N)N)cc1,"Ubiquitin carboxyl-terminal hydrolase 7 (USP7, Homo sapiens, UniProt Q93009)","enzyme activity, inhibitor",,10 µM,inhibition,0%
Cc1nn(C)cc1-c1nc2c(N3CCN(Cc4ccc(Cl)cc4)CC3)c(Cl)cnc2[nH]1,"Serine/threonine-protein kinase 36 (STK36, Homo sapiens, UniProt Q9NRP7)","binding, competition with immobilised ligand",,1 µM,remaining binding,74%
O=S(=O)(O)C(F)(F)C(F)(F)OC(F)(C(F)(F)F)C(F)(F)OC(F)C(F)(F)F (stereo not drawn),PPARA,"reporter gene, agonist, luciferase",,,Emax,28%
C#Cc1n[nH]c2c(-c3cn([C@@H](C)c4ccccc4)c(=O)[nH]c3=O)cc(F)cc12,"Inactive tyrosine-protein kinase PEAK1 (PEAK1, Homo sapiens, UniProt Q9H792)","enzyme activity, inhibitor",,0.1 µM,inhibition,6.5%
N=C(N)c1ccc2cc(OC(=O)c3ccc(N=C(N)N)cc3)ccc2c1,MMP1,"enzyme activity, inhibitor",,10 µM,inhibition,0%
O=C(O)C(F)(OC(F)(F)C(F)(F)C(F)(F)F)C(F)(F)F (stereo not drawn),PPARA,"reporter gene, agonist, luciferase",,,Emax,134%
CN(C)C(=O)COC(=O)Cc1ccc(OC(=O)c2ccc(NC(=N)N)cc2)cc1,"Caspase-9 (CASP9, Homo sapiens, UniProt P55211)","enzyme activity, inhibitor",,10 µM,inhibition,0%
COc1ncccc1-c1cnn2ccc(N3CCN(C(=O)OC(C)C)CC3)nc12,"Mitogen-activated protein kinase kinase kinase 1 (MAP3K1, Homo sapiens, UniProt Q13233)","binding, competition with immobilised ligand",,1 µM,remaining binding,49%
Clc1cccc(-c2c[nH]c3ncnc(N4CCOCC4)c23)c1,"Serine/threonine-protein kinase 4 (STK4, Homo sapiens, UniProt Q13043)","thermal stability, DSF",,20 µM,ΔTm,> 8 °C
COc1cc(Nc2ncc(F)c(Nc3ccc4c(n3)NC(=O)C(C)(C)O4)n2)cc(OC)c1OC,"Serine/threonine-protein kinase OSR1 (OXSR1, Homo sapiens, UniProt O95747)","binding, competition with immobilised ligand",,10 µM,inhibition,71%
O=C(Nc1cccnn1)N1CCN([C@@H]2CCOc3cc(C(F)(F)F)ccc32)CC1,MMP1,cell-free assay,,20 µM,inhibition,8%
CN1CCN(c2ccc(Nc3nccc(-c4ccccc4)n3)cc2C(F)(F)F)CC1,"Calcium-dependent protein kinase 1 (CDPK1, Plasmodium falciparum, UniProt P62344)",binding,,10 µM,remaining binding,13%
O=S(=O)(O)C(F)(F)C(F)(F)C(F)(F)C(F)(F)C(F)(F)C(F)(F)F,PPARA,"reporter gene, agonist, luciferase",COS-7,,Emax,67%
Nc1ncc(-c2nc(N3CCOCC3)nc(N3CCOCC3)n2)c(C(F)F)n1,"Hepatocyte growth factor receptor (MET, Homo sapiens, UniProt P08581, M1250T)","cell-free assay, competition with immobilised ligand",,10 µM,remaining binding,100%
